For assay [1], the species on record is Homo sapiens. Put plainly: Selectivity for human NTMT2 over human MLL3 complex at 100 uM. In short, it runs like this:
(§1)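 Single-point panel screen against 41 PKMTs, PRMTs, DNMTs and NTMT1/2. Each compound was tested at 100 µM, in duplicate (n=2).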

Assay [2] is filed under the species Homo sapiens. Put plainly: Selectivity for human NTMT1 over human MLL1 complex at 100 uM. In short, it runs like this:
(§2)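 Panel of 41 PKMTs, PRMTs, DNMTs and NTMT1/2, tested at 100 µM compound in duplicate (n=2).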

For assay [3], the species on record is Homo sapiens. The assay can be described thus: Selectivity for human NTMT1 over human PRDMT5 at 100 uM. In outline:
as §2

Assay [4] is filed under the species Homo sapiens. The assay can be described thus: Selectivity for human NTMT2 over human DNMT3b at 100 uM. In short, it runs like this: as §1
The target in assay [5] is T1, N-terminal Xaa-Pro-Lys N-methyltransferase 1 (Homo sapiens) (UniProt Q9BV86).
T1 sequence (whole entry): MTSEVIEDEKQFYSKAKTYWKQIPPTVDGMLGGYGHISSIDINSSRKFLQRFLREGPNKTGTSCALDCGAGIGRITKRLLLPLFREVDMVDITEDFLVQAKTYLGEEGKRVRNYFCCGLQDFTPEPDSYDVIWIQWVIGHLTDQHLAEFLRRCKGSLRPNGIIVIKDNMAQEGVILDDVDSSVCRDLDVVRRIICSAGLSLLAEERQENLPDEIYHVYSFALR
Put plainly: Non-competitive inhibition of recombinant human full-length His6-tagged NTMT1 (1 to 222 residues) expressed in Escherichia coli BL21-CodonPlus(DE3)-RIL competent cells pre-incubated for 10 mins in presence of varying levels of SAM and SAHH before fixed level of RCC1-6 addition and measured after 15 mins by fluorescence based SAHH-coupled assay. The note with it: time 25.0 min. In short, it runs like this:
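Same SAHH-coupled ThioGlo1 set-up as the substrate series: 25 mM Tris pH 7.4, 50 mM KCl, 10 µM SAHH, 0.2 µM NTMT1, 15 µM ThioGlo1, inhibitor 0–100 µM. […] Triplicate IC50 at each SAM level plotted against [SAM]/Km.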

The species named for assay [6] is Homo sapiens. The assay can be described thus: Selectivity for human NTMT1 over human EZH1 complex at 100 uM. In outline:
as §2

For assay [7], the species on record is Homo sapiens. Put plainly: Selectivity for human NTMT1 over human DNMT1 at 100 uM. In outline:
as §2

Assay [8] is filed under the species Homo sapiens. Put plainly: Selectivity for human NTMT2 over human MLL1 complex at 100 uM. In outline: as §1
The species entered for assay [9] is Homo sapiens. Put plainly: Selectivity for human NTMT2 over human PRDM9 at 100 uM. In short, it runs like this: as §1
Assay [10] is filed under the species Homo sapiens. Put plainly: Selectivity for human NTMT2 over human EZH2 complex Y641F mutant at 100 uM. In short, it runs like this: as §1
In assay [11] the target is T2, Histone-lysine N-methyltransferase EHMT2 (Homo sapiens, UniProt Q96KQ7).
T2 sequence (Q96KQ7 whole entry): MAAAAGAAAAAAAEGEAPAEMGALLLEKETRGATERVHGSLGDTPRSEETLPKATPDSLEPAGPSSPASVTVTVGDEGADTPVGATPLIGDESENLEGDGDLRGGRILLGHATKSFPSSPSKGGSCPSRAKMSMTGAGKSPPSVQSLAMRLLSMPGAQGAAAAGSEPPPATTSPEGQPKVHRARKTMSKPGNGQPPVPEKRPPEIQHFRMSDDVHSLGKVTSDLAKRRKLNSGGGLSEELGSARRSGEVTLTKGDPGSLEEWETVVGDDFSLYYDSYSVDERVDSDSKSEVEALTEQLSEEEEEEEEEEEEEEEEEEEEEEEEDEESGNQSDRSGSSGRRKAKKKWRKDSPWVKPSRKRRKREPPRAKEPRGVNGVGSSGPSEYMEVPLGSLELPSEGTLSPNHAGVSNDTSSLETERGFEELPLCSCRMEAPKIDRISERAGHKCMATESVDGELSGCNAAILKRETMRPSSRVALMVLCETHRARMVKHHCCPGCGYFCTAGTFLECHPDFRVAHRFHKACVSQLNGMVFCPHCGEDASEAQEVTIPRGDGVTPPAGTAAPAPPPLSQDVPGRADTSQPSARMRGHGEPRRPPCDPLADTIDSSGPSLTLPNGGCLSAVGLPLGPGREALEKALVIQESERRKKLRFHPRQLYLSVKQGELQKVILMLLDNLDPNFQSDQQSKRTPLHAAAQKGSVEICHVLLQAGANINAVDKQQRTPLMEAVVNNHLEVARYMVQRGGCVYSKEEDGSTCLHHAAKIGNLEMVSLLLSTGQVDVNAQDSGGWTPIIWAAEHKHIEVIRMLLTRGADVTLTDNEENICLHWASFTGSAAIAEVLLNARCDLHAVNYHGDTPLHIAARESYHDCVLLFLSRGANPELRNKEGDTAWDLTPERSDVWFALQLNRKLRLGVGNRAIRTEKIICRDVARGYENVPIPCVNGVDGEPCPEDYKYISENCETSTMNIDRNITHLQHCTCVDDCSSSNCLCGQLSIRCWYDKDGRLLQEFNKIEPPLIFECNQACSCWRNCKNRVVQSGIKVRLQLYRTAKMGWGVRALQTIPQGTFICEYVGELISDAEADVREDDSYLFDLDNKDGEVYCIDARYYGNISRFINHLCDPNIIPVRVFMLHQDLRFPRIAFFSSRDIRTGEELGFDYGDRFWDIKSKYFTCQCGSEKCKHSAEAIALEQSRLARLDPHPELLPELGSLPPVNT
Put plainly: Inhibition of human His-tagged G9a (913 to 1193 residues) expressed in Escherichia coli BL21-CodonPlus(DE3)-RIL using H3-21 peptide as substrate preincubated for 10 mins in presence of SAM followed by substrate addition by fluorescence assay.

SMILES strings stand for the structures. The source made the active and inactive calls. The rule behind the calls is not given here.

A word on the IC50: it is the midpoint of a concentration-inhibition curve. With `N=C(N)NCCC[C@H](NC(=O)[C@H](CCCCN)NC(=O)[C@@H]1CCCN1C(=O)Cc1ccc(O)cc1)C(N)=O`, the Selectivity ratio in the assay listed under Homo sapiens [1], in the assay listed under Homo sapiens [2], in the assay filed under Homo sapiens [3], in the assay listed under Homo sapiens [4], in the assay listed under Homo sapiens [6] and in the assay filed under Homo sapiens [7] was above 100 each time. Also, the Selectivity ratio in the assay filed under Homo sapiens [8], in the assay listed under Homo sapiens [9] and in the assay listed under Homo sapiens [10] was above 100 each time. For the same compound, the inhibition result in [5] was “Active”. The IC50 in assay [11] is above 100 µM.
